Experimental data gathered from unrelated publications.
Protocols differ between the studies behind these lines.
Target: Casein kinase I isoform alpha-like (CSNK1A1L, Homo sapiens, UniProt Q8N752)
Residues used in one study (Q8N752 1-337): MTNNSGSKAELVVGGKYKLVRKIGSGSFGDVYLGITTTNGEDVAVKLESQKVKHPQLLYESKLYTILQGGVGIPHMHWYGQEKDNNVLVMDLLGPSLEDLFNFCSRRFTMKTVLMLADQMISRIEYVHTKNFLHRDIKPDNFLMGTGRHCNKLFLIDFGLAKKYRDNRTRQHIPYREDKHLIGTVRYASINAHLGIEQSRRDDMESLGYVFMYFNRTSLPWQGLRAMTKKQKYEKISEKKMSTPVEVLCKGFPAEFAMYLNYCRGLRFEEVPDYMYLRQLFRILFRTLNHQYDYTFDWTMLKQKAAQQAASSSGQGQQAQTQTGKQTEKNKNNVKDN

| Compound | assay | setting | remaining binding [%] |
| --- | --- | --- | --- |
| c1cnn2ncc(-c3ccnc(N4CCC45COC5)n3)c2c1 | binding | 1 µM | 68 |
| O=C(Nc1c[nH]nc1C(=O)NC1CCNCC1)c1cc(F)cc(F)c1 | binding, competition with immobilised ligand | 1 µM | 84 |
| Cc1nccc(COC(=O)N2C[C@@H]3[C@@H](CNC(=O)c4ccc5[nH]nnc5c4)[C@@H]3C2)n1 | cell-free assay, competition with immobilised ligand | 1 µM | 100 |
| CCN1CCN(Cc2ccc(C(=O)Nc3ccc(C)c(Oc4ccc5c(c4)CC(=O)N5)c3)cc2C(F)(F)F)CC1 | binding, competition with immobilised ligand | 1 µM | 100 |
| CC1CCCN1c1nccc(-c2cnn3ncccc23)n1 (stereo not drawn) | binding | 1 µM | 100 |
| C[C@@H](c1ccc(-n2cnc3c(N)ncnc32)cc1)N1CCc2nn(C)c(Cc3ccccc3)c2C1=O | binding, competition with immobilised ligand | 0.1 µM | 91 |
| N[C@H]1CCN(c2nccc(-c3cnn4ncccc34)n2)C1 | binding | 1 µM | 100 |
| O=C(NCCCN1CCOCC1)c1ccc(Nc2nccc(-c3cc4ccccc4s3)n2)cc1 | binding, competition with immobilised ligand | 1 µM | 91 |
| CNC(=O)[C@@H]1CC[C@@H](n2c(-c3ccc4cnccc4c3)nc3ccc(C(=O)NCc4cccc(C(N)=O)c4)cc32)C1 | binding, competition with immobilised ligand | 1 µM | 100 |
| CN(c1nccc(-c2cnn3ncccc23)n1)C1CC1 | binding | 1 µM | 100 |
| CC(C)CC(=O)N1CCc2nc(-c3ccc(Br)cc3)nc(N(C)Cc3ccccc3)c2C1 | cell-free assay, competition with immobilised ligand | 0.1 µM | 100 |
| O=C(c1ccc(Nc2nccc(-c3cc4ccccc4s3)n2)cc1)N1CCC(N2CCCC2)CC1 | binding, competition with immobilised ligand | 1 µM | 98 |
| C[C@H]1CCN(c2nccc(-c3cnn4ncccc34)n2)C1 | binding | 1 µM | 100 |
| COc1ccc2c(c1)O[C@H](c1ccc(OC)c(OC)c1)C[C@@H]2NC(=O)C1(c2ccc3c(c2)OC(F)(F)O3)CC1 | cell-free assay, competition with immobilised ligand | 1 µM | 100 |
| COc1ncc2cc3ccccc3nc2c1C#N | cell-free assay, competition with immobilised ligand | 5 µM | 100 |
| CCCOc1ccc([C@@H]2[C@@H](C(=O)O)[C@H](c3ccc4c(c3)OCO4)CN2CC(=O)Nc2c(CC)cccc2CC)cc1 | cell-free assay, competition with immobilised ligand | 1 µM | 94 |
| O=C(NCCCN1CCOCC1)c1ccc(Nc2ncc(Cl)c(-c3ccc(Cl)s3)n2)cc1 | binding, competition with immobilised ligand | 1 µM | 100 |
| CCC(=N\O)/C(C)=C/c1ccc(F)cc1 | cell-free assay, competition with immobilised ligand | 1 µM | 78 |
| CN(C)c1ncc(F)c(-c2cnn3ncccc23)n1 | binding | 1 µM | 100 |
| COc1cnc(Nc2cccc(S(N)(=O)=O)c2)nc1N1CCN(c2ccccc2)CC1 | binding, competition with immobilised ligand | 1 µM | 96 |
| Cc1c[nH]c2nccc(Oc3c(F)cc(Nc4cc(Cl)nc(N)n4)cc3F)c12 | cell-free assay, competition with immobilised ligand | 0.1 µM | 89 |
